This passage reports EC50 results from ChEMBL document CHEMBL1125248, “Synthesis and anticancer activity of various 3'-deoxy pyrimidine nucleoside analogues and crystal structure of 1-(3-deoxy-beta-D-threo-pentofuranosyl)cytosine” (1991).

What all share (format): functional
For one test, the system named is L1210. The experiment in a line: Effective dose to inhibit the replication of L1210 cell line in vitro. The conditions noted are these: Mus musculus, read-out: ED50 (the source's name). The method in brief: (§1)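 Murine L1210, P388 and S-180 cells grown as suspension cultures in Fischer's medium with 10% horse serum at 37 °C under 5% CO2. Various concentrations added to exponentially growing cells at 2 × 10⁴ cells/mL. Cells counted against drug-free controls after 24, 48 and 72 h. ED50 (50% inhibition of replication) estimated from dose-response curves of at least two independent experiments.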

The test system of a further test is CCRF S-180. The experiment in a line: Effective dose to inhibit the replication of S180 cell line in vitro. Particulars: Mus musculus, read-out: ED50 (the source's name). The method in brief: as §1
Another test deals with CCRF-CEM. Nature of the test: Inhibit the replication of CCRF-CEM cell line in vitro. The conditions noted are these: Homo sapiens, read-out: ED50 (the source's name). The method in brief:
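Human CCRF-CEM lymphoblastic leukemia cells held in suspension in RPMI medium with 10% horse serum, 37 °C, humidified 5% CO2. Test agent at various concentrations added to exponential-phase cultures (2 × 10⁴ cells/mL). Cell numbers compared with untreated cultures at 24, 48 and 72 h. 50% replication-inhibiting concentration read from dose-response curves, at least two independent experiments.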

Another test concerns P388. Nature of the test: Effective dose to inhibit the replication of P388 cell line in vitro. Particulars: Mus musculus, read-out: ED50 (the source's name). The method in brief:
as §1

As for `Nc1nc(=O)n([C@@H]2O[C@H](CO)C[C@H]2O)cc1I`, the EC50 in the test on L1210, in the test with CCRF S-180, with CCRF-CEM and in the test with P388 was above 100 µM each time.
Turning to `CC(=O)OC[C@@H]1C[C@H](O)[C@H](n2ccc(N)nc2=O)O1`, the EC50 in the test on L1210 amounted to 3 µM; in the test with CCRF S-180 it was 13 µM; in the test on CCRF-CEM it was 0.4 µM; in the test on P388, 3 µM.
As to `O=c1[nH]c(=O)n([C@@H]2O[C@H](CO)C[C@@H]2O)cc1Cl`, the EC50 in the test with L1210, in the test with CCRF S-180, in the test with CCRF-CEM and in the test with P388 was above 100 µM in each case.
For `Nc1ccn([C@@H]2O[C@H](CO)C[C@@H]2O)c(=O)n1`, the EC50 in the test on L1210 turned out to be 10 µM; in the test on CCRF S-180, 34 µM; with CCRF-CEM, 2 µM; in the test on P388 it was 5 µM.
On to `CC(=O)O[C@H]1C[C@@H](CO)O[C@H]1n1ccc(N)nc1=O`, for which the EC50 was 5 µM with L1210, 20 µM with CCRF S-180, 3 µM in the test with CCRF-CEM and 2 µM in the test with P388.
For `Nc1ccn([C@@H]2O[C@H](CO)[C@@H](O)[C@@H]2O)c(=O)n1` [CYTARABINE], the EC50 in the test with L1210 worked out at 0.05 µM; with CCRF S-180, 0.2 µM; in the test with CCRF-CEM, 0.005 µM; in the test on P388, 0.02 µM.
Regarding `Nc1nc(=O)n([C@@H]2O[C@H](CO)C[C@H]2O)cc1Br`, the EC50 in the test with L1210, in the test with CCRF S-180, in the test with CCRF-CEM and in the test with P388 was above 100 µM each time.
Take `O=c1[nH]c(=O)n([C@@H]2O[C@H](CO)C[C@H]2O)cc1Br`: the EC50 with L1210, in the test on CCRF S-180, with CCRF-CEM and in the test with P388 was above 100 µM each time.
For `O=c1[nH]c(=O)n([C@@H]2O[C@H](CO)C[C@@H]2O)cc1Br`, the EC50 in the test on L1210, in the test with CCRF S-180, in the test with CCRF-CEM and in the test on P388 was above 100 µM each time.
`O=c1ccn([C@@H]2O[C@H](CO)C[C@@H]2O)c(=O)[nH]1`: the EC50 in the test with L1210, with CCRF S-180, with CCRF-CEM and with P388 was above 100 µM in each case.
With `CC(=O)Nc1ccn([C@@H]2O[C@H](COC(C)=O)C[C@@H]2OC(C)=O)c(=O)n1`, the EC50 with L1210 was above 100 µM; in the test with CCRF S-180, above 100 µM; in the test with CCRF-CEM, 23 µM; in the test with P388, above 100 µM.
Consider `Nc1ccn([C@@H]2O[C@H](CO)C[C@H]2O)c(=O)n1`, for which the EC50 was 5 µM in the test with L1210, 15 µM in the test with CCRF S-180, 25 µM in the test with CCRF-CEM and 2.5 µM with P388.
Regarding `CC(=O)OC[C@@H]1C[C@H](OC(C)=O)[C@H](n2ccc(N)nc2=O)O1`, the EC50 with L1210 came to 20 µM; in the test on CCRF S-180, 30 µM; in the test on CCRF-CEM, 1 µM; in the test with P388 it was 10 µM.
Consider `CC(=O)Nc1ccn([C@@H]2O[C@H](CO)C[C@@H]2OC(C)=O)c(=O)n1`, for which the EC50 in the test on L1210, in the test on CCRF S-180, with CCRF-CEM and in the test on P388 was above 100 µM each time.
On to `O=c1ccn([C@@H]2O[C@H](CO)C[C@H]2O)c(=O)[nH]1`, for which the EC50 with L1210 is 50 µM; in the test with CCRF S-180 it was above 100 µM; in the test on CCRF-CEM it was above 100 µM; in the test on P388, 25 µM.
Take `O=c1[nH]c(=O)n([C@@H]2O[C@H](CO)C[C@@H]2O)cc1I`: the EC50 in the test on L1210, in the test with CCRF S-180, with CCRF-CEM and with P388 was above 100 µM throughout.
